Measurements gathered from unrelated publications.
PDGFRA V561D: Platelet-derived growth factor receptor alpha (PDGFRA, Homo sapiens, UniProt P16234, V561D)
PDGFRA: Platelet-derived growth factor receptor alpha (PDGFRA, Homo sapiens, UniProt P16234)
PDGFRA D842V: Platelet-derived growth factor receptor alpha (PDGFRA, Homo sapiens, UniProt P16234, D842V)

Structure (SMILES)	target	assay	conditions	endpoint	value
Cc1cnc(NC2CCOCC2)nc1-n1cnc(C(=O)NC(CN)c2cc(F)cc(Cl)c2)c1 (stereo not drawn)	PDGFRA V561D	enzyme activity, inhibitor, radiometric	1 µM	remaining activity	100%
CCCOc1ccc(OC)c(F)c1C(=O)c1ccc(C(=O)N[C@@H]2CNC[C@H]2NC(=O)c2ccc3[nH]ncc3c2)cc1	PDGFRA	enzyme activity, inhibitor	10 µM	remaining activity	89%
Cc1ccc(C(=O)NCc2ccsc2)cc1C#Cc1cn(C(C)C)c2ncnc(N)c12	PDGFRA D842V	enzyme activity, inhibitor	1 µM	activity vs control	2%
Cn1nc(C(=O)NCc2ccc(C(=O)O)cc2)cc1-c1ccc2[nH]ccc2c1	PDGFRA	cell-free assay, competition with immobilised ligand	0.1 µM	remaining binding	100%
COc1cc(-c2cc(-c3ccc(N4CCNCC4)cc3)cnc2N)cc(OC)c1OC	PDGFRA V561D	enzyme activity, inhibitor	1 µM	inhibition	86%
Cc1cc(NC(=O)c2cccc3cc(-c4cccc5[nH]nc(N)c45)ccc23)ccc1F	PDGFRA V561D	enzyme activity, inhibitor	0.1 µM	activity vs control	4%
CNC(=O)c1cc(Oc2ccc(NC(=O)Nc3ccc(Cl)c(C(F)(F)F)c3)cc2)ccn1	PDGFRA D842V	enzyme activity, inhibitor	0.3 µM	inhibition	86%
NS(=O)(=O)c1cc(NC(=O)Cc2ccccc2)ccc1Oc1cccc(Cl)c1	PDGFRA	cell-free assay, competition with immobilised ligand	1 µM	remaining binding	80%
Cc1ccc(NC(=O)c2ccc(C)c(C(F)(F)F)c2)cc1C#Cc1nn(C2CCC(O)CC2)c2ncnc(N)c12 (stereo not drawn)	PDGFRA D842V	enzyme activity, inhibitor	10 µM	remaining activity	0%
